What was measured:
[1] = system: PC-3; test: Antimigratory activity against human PC3 prostate cancer cell line at 100 nM after 12h; assay type: functional; settings: PC-3, 12 h
How it was run: (§1)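 Computer-assisted videomicroscopy tracking of living cultured cells, one image every 4 min over 24 h; migration scored as maximum relative distance from origin (MRDO) per cell, read at 12 or 22 h with compound at 100 nM or without (control). Control normalized to 0%. Triplicate analyses, 121–184 cells per condition; mean ± standard error.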

[2] = system: MCF7; test: Cytotoxicity against human MCF7 breast cancer cell line; assay type: functional, cell-based
How it was run: (§2)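 Colorimetric MTT assay on cultured human cancer cells after 3 days of continuous drug exposure. IC50 is the concentration that reduces overall cell-population growth by 50% relative to untreated cells.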

[3] = system: A549; test: Antimigratory activity against human A549 NSCLC cell line at 100 nM after 22h; assay type: functional; settings: A549, 22 h; how it was run: as §1
[4] = system: A549; test: Antimigratory activity against human A549 NSCLC cell line at 100 nM after 12h; assay type: functional; settings: A549, 12 h; how it was run: as §1
[5] = system: Mus musculus; test: Toxicity in mice at 160 mg/kg, ip 28 days post dose; assay type: organism-based; parameters: dose 160 mg/kg, route intraperitoneal; settings: in vivo, 672 h
How it was run: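 Healthy, non-tumor-grafted mice received a single acute ip dose of 160 mg/kg. Body weight and survival were recorded over at least 28 days after dosing to detect toxic effects.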

[6] = system: U373 MG; test: Cytotoxicity against human U373 glioblastoma cell line; assay type: functional, cell-based, U-373MG ATCC; how it was run: as §2
[7] = system: U373 MG; test: Antimigratory activity against human U373 glioblastoma cell line at 100nM after 22h; assay type: functional, U-373MG ATCC; how it was run: as §1
[8] = system: PC-3; test: Antimigratory activity against human PC3 prostate cancer cell line at 100 nM after 22h; assay type: functional; settings: PC-3, 22 h; how it was run: as §1
[9] = system: U373 MG; test: Antimigratory activity against human U373 glioblastoma cell line at 100 nM after 12h; assay type: functional, U-373MG ATCC; how it was run: as §1
[10] = system: HCT-15; test: Cytotoxicity against human HCT15 colon cancer cell line; assay type: functional, cell-based; how it was run: as §2
[11] = system: Hs 683; test: Cytotoxicity against human Hs683 cancer cell line; assay type: functional, cell-based; how it was run: as §2
[12] = system: A549; test: Cytotoxicity against human A549 NSCLC cell line; assay type: functional, cell-based; how it was run: as §2
[13] = system: PC-3; test: Cytotoxicity against human PC3 prostate cancer cell line; assay type: functional, cell-based; how it was run: as §2

Row | SMILES | inhibition at 0.1 µM [1] [%] | IC50 [2] [µM] | inhibition at 0.1 µM [3] [%] | inhibition at 0.1 µM [4] [%] | Activity [5] | IC50 [6] [µM] | inhibition at 0.1 µM [7] [%] | inhibition at 0.1 µM [8] [%] | inhibition at 0.1 µM [9] [%] | IC50 [10] [µM] | IC50 [11] [µM] | IC50 [12] [µM] | IC50 [13] [µM]
1 | COc1ccc(OC)c([C@@H]2C[C@H]3[C@@H]4CC=C5C[C@@H](O[C@@H]6O[C@H](CO)[C@@H](O)[C@H](O)[C@H]6O)CC[C@]5(C)[C@H]4CC[C@]3(C)[C@H]2C(C)=O)c1 | 2 | > 10 | 9 | 2 | Non-toxic | > 10 | -8 | 6 | -6 | > 10 | > 10 | > 10 | > 10
2 | COc1ccc(OC)c([C@@H]2C[C@H]3[C@@H]4CC=C5C[C@@H](O)CC[C@]5(C)[C@H]4CC[C@]3(C)[C@H]2C(C)=O)c1 | 5 | > 10 | 6 | 0 | Non-toxic | > 10 | 7 | 10 | 2 | > 10 | > 10 | > 10 | > 10

Source: ChEMBL document CHEMBL1138155, “A lactosylated steroid contributes in vivo therapeutic benefits in experimental models of mouse lymphoma and human glioblastoma” (J Med Chem, 2006)
